The results in this text go back to ChEMBL document CHEMBL5236609, “Optimization of 1,2,4-Triazole-3-thiones toward Broad-Spectrum Metallo-β-lactamase Inhibitors Showing Potent Synergistic Activity on VIM- and NDM-1-Producing Clinical Isolates” (J Med Chem, 2022).

Each structure is given as a SMILES string.

One series has as its system Klebsiella pneumoniae. As to the kind of experiment: Antimicrobial activity against blaVIM-1-producing multidrug-resistant Klebsiella pneumoniae K47-25 clinical isolate assessed as meropenem MIC at 32 ug/ml by broth microdilution method (reference value: […] ug/ml). Particulars: dose 32 µg/ml. The series is classed as functional. A digest of the protocol:
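Inoculum was 5×10^4 CFU/well. Each inhibitor was present at a fixed 32 μg/mL, and MICs were also taken without inhibitor.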
Background: Broth dilution looks for growth in wells or tubes with falling amounts of substance.

Series [1] in a line: Solubility in PBS pH 7.4 after 24 hrs by LC-MS/MS analysis. The series is classed as physicochemical. Put shortly:
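Solubility in 10 mM PBS, pH 7.4.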

The nature of series [2]: Stability in mouse plasma assessed as half life at 37 degC. The series is classed as ADME, cell-free.
A short description of series [3]: Plasma protein binding in CD-1 mouse plasma measured after 4 hrs by LC-MS/MS analysis. The series is classed as ADME, cell-free. The conditions noted are these: read-out: PPB (converted). A digest of the protocol:
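Binding to mouse plasma proteins (mixed gender) measured; diclofenac as control.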

Series [4] addresses T1, Endoplasmic reticulum aminopeptidase 1 (Mus musculus) (UniProt Q9EQH2).
T1 sequence (whole entry): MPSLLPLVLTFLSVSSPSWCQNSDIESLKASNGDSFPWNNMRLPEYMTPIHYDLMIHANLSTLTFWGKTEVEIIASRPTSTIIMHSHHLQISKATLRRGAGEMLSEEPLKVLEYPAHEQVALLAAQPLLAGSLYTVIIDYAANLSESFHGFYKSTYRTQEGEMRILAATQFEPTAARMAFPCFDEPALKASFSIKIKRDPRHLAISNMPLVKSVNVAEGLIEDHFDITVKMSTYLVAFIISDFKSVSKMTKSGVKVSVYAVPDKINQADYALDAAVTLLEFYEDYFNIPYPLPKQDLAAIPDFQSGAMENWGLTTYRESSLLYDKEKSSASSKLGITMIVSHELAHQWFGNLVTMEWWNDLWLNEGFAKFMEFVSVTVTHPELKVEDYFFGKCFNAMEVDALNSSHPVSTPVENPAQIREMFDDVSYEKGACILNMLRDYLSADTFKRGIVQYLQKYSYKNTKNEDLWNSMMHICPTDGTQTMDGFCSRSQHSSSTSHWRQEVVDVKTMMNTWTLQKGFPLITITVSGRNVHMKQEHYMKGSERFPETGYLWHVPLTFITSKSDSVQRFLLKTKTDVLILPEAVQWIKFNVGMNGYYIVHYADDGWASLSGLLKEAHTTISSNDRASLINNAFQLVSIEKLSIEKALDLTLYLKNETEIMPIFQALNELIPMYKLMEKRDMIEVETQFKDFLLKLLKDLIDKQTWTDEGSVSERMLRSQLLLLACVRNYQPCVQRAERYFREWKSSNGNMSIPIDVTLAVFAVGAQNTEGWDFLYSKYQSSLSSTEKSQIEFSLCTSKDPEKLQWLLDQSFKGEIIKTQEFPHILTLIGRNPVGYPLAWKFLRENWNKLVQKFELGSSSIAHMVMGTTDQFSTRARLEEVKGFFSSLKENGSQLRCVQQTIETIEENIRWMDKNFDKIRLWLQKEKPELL
The series is described as follows: Inhibition of recombinant mouse ERAAP using fluorogenic substrate H-Leu-AMC at 100 uM relative to control. A digest of the protocol:
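Mouse ERAAP, H-Leu-AMC substrate; undisclosed in-house control inhibitor. Percent inhibition at 100 μM, one experiment in duplicate.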

The target of series [5] is T2, Protein deacetylase HDAC6 (Homo sapiens) (UniProt Q9UBN7).
T2 sequence (whole entry): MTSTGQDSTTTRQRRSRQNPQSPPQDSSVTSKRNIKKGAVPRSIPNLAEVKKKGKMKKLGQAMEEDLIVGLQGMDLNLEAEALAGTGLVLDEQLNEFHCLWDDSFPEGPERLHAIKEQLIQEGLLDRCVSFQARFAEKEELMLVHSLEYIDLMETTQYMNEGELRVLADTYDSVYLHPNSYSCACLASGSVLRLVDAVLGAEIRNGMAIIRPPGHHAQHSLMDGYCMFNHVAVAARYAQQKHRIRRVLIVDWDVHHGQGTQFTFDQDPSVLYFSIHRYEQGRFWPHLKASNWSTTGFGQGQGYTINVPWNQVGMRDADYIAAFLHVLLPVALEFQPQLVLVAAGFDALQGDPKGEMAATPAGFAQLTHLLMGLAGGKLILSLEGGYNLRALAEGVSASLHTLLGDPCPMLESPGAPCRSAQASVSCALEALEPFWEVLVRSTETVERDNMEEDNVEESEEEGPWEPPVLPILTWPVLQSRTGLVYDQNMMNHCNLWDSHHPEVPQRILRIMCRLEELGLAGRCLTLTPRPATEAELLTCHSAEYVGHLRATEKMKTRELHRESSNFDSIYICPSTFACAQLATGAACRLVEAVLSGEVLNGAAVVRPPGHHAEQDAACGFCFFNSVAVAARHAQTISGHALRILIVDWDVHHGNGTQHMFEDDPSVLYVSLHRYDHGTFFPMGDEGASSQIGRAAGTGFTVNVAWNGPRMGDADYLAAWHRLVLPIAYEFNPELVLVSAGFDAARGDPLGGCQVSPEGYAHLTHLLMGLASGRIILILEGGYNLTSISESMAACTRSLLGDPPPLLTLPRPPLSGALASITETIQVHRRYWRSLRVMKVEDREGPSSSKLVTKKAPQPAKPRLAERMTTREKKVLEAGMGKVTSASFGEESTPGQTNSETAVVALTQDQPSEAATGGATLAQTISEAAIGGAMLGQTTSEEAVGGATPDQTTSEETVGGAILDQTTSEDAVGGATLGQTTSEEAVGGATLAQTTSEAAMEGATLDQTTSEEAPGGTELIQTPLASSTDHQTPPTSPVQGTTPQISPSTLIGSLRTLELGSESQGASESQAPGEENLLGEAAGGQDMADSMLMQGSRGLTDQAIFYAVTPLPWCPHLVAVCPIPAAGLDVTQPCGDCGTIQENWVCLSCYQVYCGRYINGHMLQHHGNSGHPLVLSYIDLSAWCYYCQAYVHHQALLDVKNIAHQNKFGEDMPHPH
As to the kind of experiment: Inhibition of recombinant human His-tagged HDAC6 expressed in baculovirus expression system using fluorogenic peptide substrate measured after 45 mins at 100 uM relative to control. A digest of the protocol:
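Human HDAC6 fluorimetric kit with Fluor de Lys substrate; panobinostat as control inhibitor. Percent inhibition at 100 μM, one experiment in duplicate.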

The next series deals with Escherichia coli. The series is described as follows: Antimicrobial activity against blaNDM-1-producing multidrug-resistant Escherichia coli SI-004 clinical isolate assessed as meropenem MIC at 32 ug/ml by broth microdilution method (reference value: 64 ug/ml).

Usually MIC stands for the lowest concentration found to suppress growth. A word on the solubility: it is the concentration that dissolves in the medium under given conditions. High values mean much dissolved substance, low ones little dissolved substance. One may read the half-life as how long it takes for the measured level to halve. For orientation: inhibition means the percentage by which the read-out fell short of the control. As for `Cc1[nH]cnc1CN(Cc1c[nH]cn1)[C@@H](CCCn1c(-c2ccccc2)n[nH]c1=S)C(=O)O`, the MIC in the series on Klebsiella pneumoniae and with Escherichia coli was 0.06 µg/mL each time. In series [1], this compound yielded a solubility at 24 h not below 200 µM. The half-life in series [2] is more than 6 h. In series [3], the fraction unbound at 4 h was 0.377. Further, the inhibition is 42% in series [4] and less than 100% in series [5].

Take `O=C(O)[C@H](CCn1c(-c2ccccc2)n[nH]c1=S)N(Cc1c[nH]cn1)Cc1c[nH]cn1`: the minimum inhibitory concentration (MIC) with Klebsiella pneumoniae and in the series on Escherichia coli was 0.06 µg/mL in each case. For the same compound, the solubility at 24 h in series [1] is not below 200 µM. Besides, in series [2], the half-life is more than 6 h. Besides, the fraction unbound at 4 h in series [3] is 0.45. The figures for the inhibition in series [4] and in series [5] were 51% and less than 100%, respectively.

`O=C(O)[C@H](CCCn1c(-c2ccccc2)n[nH]c1=S)N(Cc1ccccn1)Cc1ccccn1`: the minimum inhibitory concentration (MIC) in the series on Klebsiella pneumoniae and in the series on Escherichia coli was 0.06 µg/mL throughout. The compound further registered a solubility at 24 h in series [1] not below 200 µM. Further, in series [2], the half-life was more than 6 h. Moreover, the fraction unbound at 4 h in series [3] was 0.313. The inhibition in series [4] was 13%; in series [5], less than 100%.

For the compound `O=C(O)[C@H](CCCn1c(-c2ccccc2)n[nH]c1=S)N(Cc1c[nH]cn1)Cc1c[nH]cn1`, the MIC came out at 0.03 µg/mL in the series on Klebsiella pneumoniae and 0.06 µg/mL with Escherichia coli. Also, the solubility at 24 h in series [1] is not below 200 µM. The half-life in series [2] is more than 6 h. Further, in series [3], the fraction unbound at 4 h is 0.324. Moreover, the values for the inhibition in series [4] and in series [5] were 51% and less than 100%, respectively.

Take `O=C(O)[C@H](CCCn1c(-c2ccc3ccccc3c2)n[nH]c1=S)N(Cc1c[nH]cn1)Cc1c[nH]cn1`: the minimal inhibitory concentration (MIC) in the series on Klebsiella pneumoniae worked out at 0.03 µg/mL; with Escherichia coli, 0.06 µg/mL. In series [1], this compound gave a solubility at 24 h not below 200 µM. In addition, in series [2], the half-life was more than 6 h. In addition, in series [3], the fraction unbound at 4 h was 0.048. The inhibition in series [4] is 63%; in series [5] it was less than 100%.
